# Paper PMC5488297 (Chemistry (Weinheim an Der Bergstrasse, Germany), 2017)
# Tests used:
# [1] = tested on: U87 (αVβ3+) human glioblastoma cells; experiment: Anti‐proliferative activity, CellTiter-Glo ATP cell viability, U87; type: cell-based; conditions: 144 h
# Outline: (§1)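 U87 human glioblastoma cells were used alongside an isogenic U87 clone with the β3 integrin subunit gene deleted by CRISPR-Cas9. Absence of αVβ3 was confirmed by flow cytometry using anti-αVβ3 antibody LM609 plus a fluorescent secondary antibody. Cells were exposed to increasing concentrations of test compound for 144 h, with free paclitaxel run in parallel. Viability was read as cellular ATP by CellTiter-Glo. IC50 was taken as the concentration giving 50 % inhibition of viability.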
# U87 β3‐KO (αVβ3−) cells = experiment: Anti‐proliferative activity, CellTiter-Glo ATP cell viability, U87 β3‐KO; type: cell-based; conditions: Homo sapiens, 144 h
# Outline: as §1
# [2] = tested on: U87 (αVβ3+) and U87 β3‐KO (αVβ3−) cells; experiment: Targeting index / selectivity between U87 β3‐KO and U87 cells; type: cell-based, human; conditions: for Targeting index (TI): [IC50(αVβ3−)/IC50(αVβ3+)]conjugate/[IC50(αVβ3−)/IC50(αVβ3+)]paclitaxel
# Outline: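 The targeting index uses IC50s from the 144 h CellTiter-Glo ATP viability assay on the isogenic U87 and U87 β3-KO (CRISPR-Cas9 β3 deletion) pair. The ratio IC50(β3-KO)/IC50(U87) for the conjugate is divided by the same ratio for free paclitaxel tested in parallel under identical conditions.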
# purified αVβ3 receptor = purified αVβ3 receptor (Homo sapiens, UniProt P05106+P06756); experiment: Inhibition of biotinylated vitronectin binding to purified αVβ3 receptor
# [3] = tested on: FAK/Akt integrin‐activated transduction pathway; conditions: cited from earlier work
# [4] = tested on: integrin‐mediated cell infiltration processes; conditions: cited from earlier work
# purified αVβ3 receptor, sequence (P06756 891-1048): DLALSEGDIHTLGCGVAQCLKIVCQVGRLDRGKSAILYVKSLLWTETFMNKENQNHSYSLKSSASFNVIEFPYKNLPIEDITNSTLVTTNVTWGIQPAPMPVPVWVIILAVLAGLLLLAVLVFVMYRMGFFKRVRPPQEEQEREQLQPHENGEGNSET
# purified αVβ3 receptor, sequence (P06756 31-889): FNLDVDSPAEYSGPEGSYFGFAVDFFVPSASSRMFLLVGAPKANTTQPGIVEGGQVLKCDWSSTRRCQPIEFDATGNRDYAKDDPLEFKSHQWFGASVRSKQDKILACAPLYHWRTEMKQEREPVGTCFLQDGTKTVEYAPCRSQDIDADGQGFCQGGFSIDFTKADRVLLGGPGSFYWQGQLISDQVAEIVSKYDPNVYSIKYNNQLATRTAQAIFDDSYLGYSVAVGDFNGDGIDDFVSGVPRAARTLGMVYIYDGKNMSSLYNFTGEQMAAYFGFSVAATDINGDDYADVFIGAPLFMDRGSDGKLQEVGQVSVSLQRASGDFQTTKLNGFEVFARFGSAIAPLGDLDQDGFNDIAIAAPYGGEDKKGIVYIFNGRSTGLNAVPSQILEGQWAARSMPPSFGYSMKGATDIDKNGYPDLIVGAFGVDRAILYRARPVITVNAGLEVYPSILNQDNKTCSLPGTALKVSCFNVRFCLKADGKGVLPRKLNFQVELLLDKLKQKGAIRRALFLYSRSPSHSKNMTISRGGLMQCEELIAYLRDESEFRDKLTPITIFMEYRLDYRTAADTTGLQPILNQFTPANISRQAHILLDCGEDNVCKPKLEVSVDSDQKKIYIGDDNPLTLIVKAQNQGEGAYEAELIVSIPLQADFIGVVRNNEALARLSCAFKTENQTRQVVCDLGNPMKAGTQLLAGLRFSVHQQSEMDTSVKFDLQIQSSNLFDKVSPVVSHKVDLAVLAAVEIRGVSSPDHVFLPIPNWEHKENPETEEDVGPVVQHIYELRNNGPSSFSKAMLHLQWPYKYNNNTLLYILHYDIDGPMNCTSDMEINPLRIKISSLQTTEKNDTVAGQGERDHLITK
# purified αVβ3 receptor, sequence (P05106 27-788): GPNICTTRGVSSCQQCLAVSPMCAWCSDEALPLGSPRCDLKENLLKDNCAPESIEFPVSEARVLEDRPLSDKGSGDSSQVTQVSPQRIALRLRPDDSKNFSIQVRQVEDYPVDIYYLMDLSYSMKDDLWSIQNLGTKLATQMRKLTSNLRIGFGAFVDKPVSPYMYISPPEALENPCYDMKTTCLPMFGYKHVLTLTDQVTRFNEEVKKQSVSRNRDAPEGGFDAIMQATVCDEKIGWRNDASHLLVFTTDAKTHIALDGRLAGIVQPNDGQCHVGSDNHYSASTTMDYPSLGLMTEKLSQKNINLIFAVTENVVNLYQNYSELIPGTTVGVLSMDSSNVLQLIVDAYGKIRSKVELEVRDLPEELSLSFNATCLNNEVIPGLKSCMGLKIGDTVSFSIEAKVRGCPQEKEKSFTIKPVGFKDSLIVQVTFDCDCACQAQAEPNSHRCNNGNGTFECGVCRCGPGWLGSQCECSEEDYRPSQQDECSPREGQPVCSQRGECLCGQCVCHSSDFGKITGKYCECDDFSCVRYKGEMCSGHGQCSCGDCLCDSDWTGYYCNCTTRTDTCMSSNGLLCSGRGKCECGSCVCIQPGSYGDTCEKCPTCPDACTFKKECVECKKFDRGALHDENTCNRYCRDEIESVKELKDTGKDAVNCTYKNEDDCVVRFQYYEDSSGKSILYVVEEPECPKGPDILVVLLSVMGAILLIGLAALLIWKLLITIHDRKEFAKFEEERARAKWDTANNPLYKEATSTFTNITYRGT
compound,measurement,setting,value
CC(=O)O[C@H]1C(=O)[C@@]2(C)[C@H]([C@H](OC(=O)c3ccccc3)[C@]3(O)C[C@H](OC(=O)[C@H](O)[C@@H](NC(=O)c4ccccc4)c4ccccc4)C(C)=C1C3(C)C)[C@]1(OC(C)=O)CO[C@@H]1C[C@@H]2O [Paclitaxel],IC50,[1],0.64 nM
same,IC50,U87 β3‐KO (αVβ3−) cells,0.28 nM
same,times more effective on U87 β3‐KO cells (than on U87),[2]; 144 h,2.3 times
same,Targeting index (TI),[2]; 144 h,1
"CC(=O)O[C@H]1C(=O)[C@@]2(C)[C@H]([C@H](OC(=O)c3ccccc3)[C@]3(O)C[C@H](OC(=O)[C@H](OC(=O)N(C)CCN(C)C(=O)OCc4ccc(NC(=O)[C@H](C)NC(=O)[C@@H](NC(=O)CCCC(=O)NCc5ccc(CN6C(=O)[C@H]7CC(=O)N[C@H](C(=O)O)CC(=O)NCC(=O)N[C@@H](CCCNC(=N)N)C(=O)NC[C@H]6C(=O)N7)cc5)C(C)C)cc4)[C@@H](NC(=O)c4ccccc4)c4ccccc4)C(C)=C1C3(C)C)[C@]1(OC(C)=O)CO[C@@H]1C[C@@H]2O [compound 2, cyclo[DKP‐isoDGR]‐Val‐Ala‐PTX]",IC50,purified αVβ3 receptor,11 ± 0.2 nM
same,affinity for the purified integrin αVβ3 receptor (in words),purified αVβ3 receptor,low nanomolar affinity
same,Targeting index (TI),[2]; 144 h,9.9
same,targeting ability (in words),[2]; two isogenic cancer cell lines expressing integrin αVβ3 at different levels,notable targeting ability
"CC(=O)O[C@H]1C(=O)[C@@]2(C)[C@H]([C@H](OC(=O)c3ccccc3)[C@]3(O)C[C@H](OC(=O)[C@H](OC(=O)N(C)CCN(C)C(=O)OCc4ccc(NC(=O)[C@H](C)NC(=O)[C@@H](NC(=O)CCCC(=O)NCc5ccc(CN6C(=O)[C@H]7CC(=O)N[C@@H](CCCNC(=N)N)C(=O)NCC(=O)N[C@@H](CC(=O)O)C(=O)NC[C@H]6C(=O)N7)cc5)C(C)C)cc4)[C@@H](NC(=O)c4ccccc4)c4ccccc4)C(C)=C1C3(C)C)[C@]1(OC(C)=O)CO[C@@H]1C[C@@H]2O [compound 4, cyclo[DKP‐RGD]‐Val‐Ala‐PTX]",IC50,purified αVβ3 receptor,13.3 ± 3.6 nM
same,Targeting index (TI),[2]; 144 h,2.4
cyclo[DKP‐isoDGR] [compound 1],effect on FAK/Akt integrin‐activated transduction pathway,[3],inhibitory effects
same,effect on integrin‐mediated cell infiltration processes,[4],inhibitory effects
